Drawing on PubChem BioAssay AID463210 (The Scripps Research Institute Molecular Screening Center, 2010), this text covers activation for 25 molecules.

Molecules are shown by their SMILES. In all, about 330,000 compounds went through this assay and about 300 (0.091%) were called active.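 How the source made its calls: active means percent activation above the screen-wide mean plus 3 SD (cut at about 25% in these data); inactive means the rest.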 The list comes from a sample in which actives are over-represented; it also holds similar structures and randomly drawn compounds.

Chain of Caspase-7 (Homo sapiens) (P55210 whole entry D23A/D198A/D206A): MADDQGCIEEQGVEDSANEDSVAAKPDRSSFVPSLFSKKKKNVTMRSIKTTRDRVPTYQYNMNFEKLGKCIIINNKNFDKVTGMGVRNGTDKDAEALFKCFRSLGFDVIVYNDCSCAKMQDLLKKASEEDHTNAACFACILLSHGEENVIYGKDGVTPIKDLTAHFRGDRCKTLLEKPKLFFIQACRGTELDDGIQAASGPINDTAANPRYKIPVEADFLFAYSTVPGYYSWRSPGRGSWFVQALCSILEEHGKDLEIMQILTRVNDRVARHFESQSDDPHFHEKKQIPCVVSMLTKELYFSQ

This assay addresses Caspase-7 (Homo sapiens) (UniProt P55210). The assay can be described thus: activation of procaspase-7 enzyme – biochemical, absorbance, HTS, human, counter-screen for procaspase-3 activator project, primary screen (AID 463210). Conditions: recombinant procaspase-7, Ac-DEVD-pNA absorbance 405 nm; at 8.5 µM; hits give high values; D23A/D198A/D206A triple mutant, cannot self-cleave; scale: DMSO 0, 5 µM enzyme 100. An outline of the steps: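 Assay system: Uncleavable procaspase-7 mutant enzyme; Input: 2 µM procaspase-7 mutant as dispensed; Also added: DEVD-pNA substrate; Medium: Zinc-free HEPES pH 7.4 with 300 mM NaCl, 0.01% Triton X-100; Timing: 1 h compound preincubation, 2 h substrate cleavage, 25 °C; Measured by: Epi-absorbance of released pNA at 405 nm, two timepoints.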
On the technique in general: A counterscreen serves to expose hits that act by an unwanted route or on another target.
`Cc1ccc(-c2csc(N3CCN(c4cc5c(cc4Cl)nc(-c4ccncc4)n5CCOCCO)CC3)n2)cc1`: the activation is 1.55% (inactive). In the case of `COc1ccc(NC(=O)C2CCN(S(=O)(=O)c3ccc4[nH]c(=O)oc4c3)CC2)c(OC)c1`, the activation was -1.26% (inactive). As for `COc1ccc(Nc2ncnc3ccc(Br)cc23)c(OC)c1`, the activation is -0.33% (inactive). For `CC(C(=O)NCCc1ccc(S(N)(=O)=O)cc1)N1C(=O)CC(C)(C)Sc2ccccc21` (stereo not given) the value was -4.12% (inactive); for `CCOc1ccc2c(c1)c(=O)c(S(=O)(=O)c1ccc(C)cc1)cn2CC`, -6.47% (inactive); for `COc1ccc(Nc2ncnc3sc(C)cc23)cc1`, 4.02% (inactive). In the case of `CN(C(=O)CCNC(=O)Cn1ccc2ccccc2c1=O)c1ccc(Br)cc1`, the activation was 4.82% (inactive).

On to `CCOC(=O)[C@@H]1[C@H]2COc3cc(OC)ccc3[C@@H]2N2C(=O)N(c3cccc(C)c3)C(=O)[C@@]12C`, for which the activation is -1.89% (inactive). In the case of `C=CCN1CN(S(=O)(=O)c2ccc(OC)cc2)c2nc3ccccc3nc21`, the activation is 10.1% (inactive). In the case of `Cc1ccccc1NC(=O)CSC1=NCCN1`, the activation was 9.38% (inactive). For `Cc1cc(C)cc(Oc2c(C(F)(F)F)oc3cc(OCC(=O)O)ccc3c2=O)c1`, the activation is -4.44% (inactive). In the case of `CCCCCCCC[n+]1cccc(C(=O)N2c3c(nc(N)[nH]c3=O)NC(C)C2C)c1` (stereo not given), the activation was -2.79% (inactive). In the case of `Cc1ccc(S(=O)(=O)NCCC(=O)OCC(=O)N(C)c2ccccc2)cc1` it was 1.61% (inactive). Regarding `Cn1c(CCCOc2ccc(Cl)cc2Cl)n[nH]c1=S`, the activation is -19.3% (inactive). As to `COc1ccccc1CNC(=O)COC(=O)CNS(=O)(=O)c1ccc(NC(C)=O)cc1`, the activation was 7.44% (inactive). In the case of `CON(C)S(=O)(=O)c1ccc2c(c1)NC(=O)C1CCCN21` (stereo not given) it was -0.92% (inactive); in that of `COc1ccc2sc(-c3ccc(S(C)(=O)=O)cc3)c(C#Cc3cncn3C)c2c1`, 32.4% (active); in that of `COc1ccc(/C=N/Nc2ccccc2C(=O)O)cc1`, -19.5% (inactive). In the case of `CCN(CC)c1ccc2oc(=O)c(C)nc2c1`, the activation was 40.2% (active). As for `COc1ccc(/C=N/Nc2nc(-c3ccc(C)cc3)c(C#N)c(=O)[nH]2)cc1`, the activation was 1.13% (inactive). For the molecule `O=C1CCCCN1CCCC(=O)N1CCCC(Nc2ccc(F)cc2)C1` (stereo not given), the activation was -11.7% (inactive).

As to `CCOc1cc(C(=O)OCC(=O)Nc2cccc(C)c2)ccc1OCC(=O)N1CCOCC1`, the activation is 15.3% (inactive). In the case of `Oc1ccc(-c2onc3ccc(Cl)cc23)cc1` it was -16.8% (inactive). In the case of `O=C(NC1CCc2ccccc21)C12CN(Cc3ccccc3)CC1C(c1cccc([N+](=O)[O-])c1)=NO2` (stereo not given), the activation was 7.39% (inactive).

Turning to `COC(=O)/C=C(\Oc1ccccc1)C1(O)CCCCC1`, the activation is 7.7% (inactive).
